Screening data as filed in PubChem.
Hits are enriched below; roughly 4.5% of the tested compounds scored in any of these assays.
GPR7 antag: antagonists of human GPR7 (neuropeptides B/W receptor 1); GPR7-expressing cells, fluorescence antagonist assay; AID 1861; inhibition, % at 4.4 µM; P48145; 1.1% of 290,000 active; in the data active = inhibition above about 16%, passing the limit was not always enough;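 also: cells stimulated with the agonist NPW; 0% = agonist with vehicle and 100% = vehicle without agonist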
CHO parental Ca: counter-screen: ATP calcium response change in parental CHO cells. inhibition, % at 5.6 µM. parental CHO-K1, ATP-induced calcium, Fluo-8 fluorescence. 0.63% of 330,000 active. AID 463079;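 active = inhibition above that plate's mean sample inhibition plus 3 SD, cut at about 26% in these data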;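 also: 0% = ATP-challenged DMSO wells and 100% = DMSO wells without ATP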
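Assay system: parental CHO cells; Read-out basis: percent inhibition of ATP-evoked calcium rise, normalized to controls; Benchmarks: ATP and no-ATP DMSO wells; Compound dosing: single nominal dose of 5.6 µM per compound; Signal: Fluo-8 calcium dye fluorescence; Also added: ATP as calcium-mobilizing challenge; Repeats: singlicate.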
OX1R antag-1: blocks the human orexin 1 receptor; O43613; CHO/OX1R cells, Fluo-8 calcium fluorescence, orexin A; inhibition, % at 5 µM; 0.43% of 330,000 active; AID 434989;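 active = inhibition above its plate's threshold, mean inhibition of all tested compounds on the plate plus 3 SD, cut at about 37% in these data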;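 also: 0% = orexin A challenge wells and 100% = SB-334867-A antagonist wells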
TAAR1 antagonist: human TAAR1 antagonism. inhibition, % at 3 µM. AID 624466. CHO RD-HGA16 TAAR1, Fluo-8 calcium fluorescence, antagonist. Q96RJ0. 1.5% of 360,000 active;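 active = inhibition above a per-plate cutoff, the mean inhibition of test compounds on that plate plus 3 SD, cut at about 49% in these data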;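 also: 0% = DMSO plus EC80 beta-PEA response and 100% = DMSO alone without agonist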
Target sequence (Q96RJ0 whole entry, looked up): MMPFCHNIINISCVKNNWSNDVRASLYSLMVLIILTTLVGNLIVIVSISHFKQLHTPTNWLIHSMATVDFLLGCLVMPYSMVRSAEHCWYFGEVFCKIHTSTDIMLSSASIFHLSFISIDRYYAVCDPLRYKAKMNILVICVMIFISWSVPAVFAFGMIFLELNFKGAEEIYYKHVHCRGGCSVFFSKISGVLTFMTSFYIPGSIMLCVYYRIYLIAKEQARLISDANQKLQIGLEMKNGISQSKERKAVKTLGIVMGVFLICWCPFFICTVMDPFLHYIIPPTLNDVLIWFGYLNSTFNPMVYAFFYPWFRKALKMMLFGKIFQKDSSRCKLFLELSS
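Material: RD-HGA16 CHO cells with stable hTAAR1 and Gα16; Dosing: single nominal final test compound concentration of 3 µM; Schedule: seeding 17-24 h prior, 75-min 37 °C, 30-min RT dye loading; Detection: kinetic Fluo-8 calcium fluorescence measurement; Measure: % inhibition from peak post-agonist over basal fluorescence ratio; Benchmarks: vehicle and agonist controls.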
TAAR1 agonist: agonists of human TAAR1 | Q96RJ0 | 0.99% of 360,000 active | CHO RD-HGA16 TAAR1, Fluo-8 calcium fluorescence; vehicle wells 0%, saturating PEA agonist 100% | activation, % at 3 µM;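 active = activation above the mean activation of all test compounds in the run plus 3 SD, cut at about 38% in these data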
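Test system: RD-HGA16 (CHO) cells co-expressing Gα16 and hTAAR1 | Doses: Single dose, 3 µM | Schedule: 17-24 h seeding, 75 min 37 °C dye, 30 min RT | Evaluation: % activation from peak over basal fluorescence ratio, DMSO-to-PEA scaled | Technique: Kinetic Fluo-8 calcium fluorescence | Benchmarks: Low control DMSO, high control PEA (EC100)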
OX1R antag-2: antagonists of human orexin 1 receptor (OX1R) | O43613 | OX1R-expressing cells, FRET antagonist read-out | inhibition, % at 6.6 µM | 1.8% of 330,000 active | AID 485270; in the data active = inhibition mostly above about 38%, no sharp cut-off; inactive = mostly below about 40%;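 also: 0% = agonist challenge alone and 100% = reference antagonist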
OX1R Ca confirm: confirmation of human orexin 1 receptor antagonists. CHO/OX1R cells, orexin A calcium Fluo-8 fluorescence. 38% of 1,100 active. AID 492963. inhibition, % at 5 µM. shares compounds with OX1R antag-1; in the data active = inhibition above about 29%;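 also: 0% = agonist challenge alone and 100% = reference antagonist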
CHO Ca triplic: counter-screen for OX1R antagonists: effect in parental CHO cells; inhibition, % at 5.6 µM; parental CHO-K1, ATP-induced calcium, Fluo-8 fluorescence; AID 492965; 9.3% of 1,100 active; shares compounds with OX1R antag-1;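 active = inhibition above a per-plate limit, the mean inhibition of that plate's test compounds plus 3 SD, cut at about 25% in these data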;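 also: 0% = ATP challenge with DMSO and 100% = DMSO without ATP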
OX1R HTRF conf: confirmation of human orexin 1 receptor antagonists, HTRF format; inhibition, % at 6.6 µM; AID 492964; 49% of 1,800 active; shares compounds with OX1R antag-2; OX1R-expressing cells, HTRF antagonist assay; in the data active = inhibition above about 55%;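 also: CHO cells expressing OX1R stimulated with orexin A at about EC80; 0% = agonist challenge alone and 100% = reference antagonist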
CHO-K1 HTRF cnt: counter-screen: parental CHO-K1 HTRF response; shares compounds with OX1R antag-2; parental CHO-K1 cells, HTRF counterscreen; 48% of 1,800 active; inhibition, % at 6.6 µM; AID 493232; in the data active = inhibition above about 17%;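 also: 0% = agonist challenge with vehicle and 100% = vehicle alone without agonist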
An asterisk follows results filed as active; nt = not tested or not shown.

SMILES	GPR7 antag	CHO parental Ca	OX1R antag-1	TAAR1 antagonist	TAAR1 agonist	OX1R antag-2	OX1R Ca confirm	CHO Ca triplic	OX1R HTRF conf	CHO-K1 HTRF cnt
O=C(CN(c1cccc([N+](=O)[O-])c1)S(=O)(=O)c1ccccc1)N(Cc1ccccc1)Cc1ccccc1	-3.9	-2.8	29.0	24.4	3.9	24.1	-1.3	-12.8	nt	nt
COc1cccc(NC(=O)CN2C(=O)C(c3ccc(C)cc3)=NC23CCCCCC3)c1	-6.8	-27.7	41.4*	-5.2	2.4	75.2*	47.4*	0.4	87.2*	2.7
Cc1ccc(C(C)C)c(OCCN(C)C)c1	-6.6	-9.4	-18.1	10.4	6.6	8.4	nt	nt	nt	nt
O=S(=O)(CCOc1ccccc1)c1nc2ccccc2[nH]1	10.6	-16.9	32.9	6.5	6.0	85.7*	15.2	-1.8	54.0	-0.9
N#C/C(=C\Nc1ccc2c(c1)OCCO2)c1nc2ccccc2[nH]1	-29.4	-10.2	28.3	11.6	7.3	91.1*	12.5	-11.0	73.7*	9.5
O=[N+]([O-])c1cc(C(F)(F)F)ccc1Sc1nccn1Cc1ccccc1	-0.1	-10.9	-28.3	7.2	5.6	15.2	nt	nt	nt	nt
Cc1ccc(CCNC(=O)CN(c2ccc(C)cc2)S(=O)(=O)c2c(C)noc2C)cc1	2.5	-45.4	59.6*	-41.5	-2.8	79.9*	29.5*	-27.7	79.7*	7.6
CCOC(=O)N1CCC(NC(=O)CN2C(=O)C(CC)Oc3ccc(C)cc32)CC1 (configuration not stated)	-10.5	-14.6	-21.4	-41.9	0.4	13.9	nt	nt	nt	nt
CN(Cc1c(C(=O)N/N=C/c2cccs2)nnn1-c1nonc1N)c1ccccc1	-15.5	-22.4	54.6*	-13.8	34.0	81.5*	31.7*	0.5	89.5*	6.0
CC1CCCN(S(=O)(=O)c2cc(C(=O)NCc3ccco3)ccc2Cl)C1 (configuration not stated)	nt	-7.8	-14.6	1.2	-1.8	4.2	nt	nt	nt	nt
CCc1cc(C(=O)Nc2ccc(OC)nc2)sc1C	nt	-2.2	-6.4	6.4	2.2	31.2	nt	nt	nt	nt
Cc1ccc(O)c(NC(=O)CSc2n[nH]c(-c3ccccc3)n2)c1	-11.5	13.0	8.0	-7.3	6.7	35.8	nt	nt	nt	nt
COCCN(Cc1ccc(C)cc1)C(=O)[C@H]1O[C@@H](n2cnc(C(N)=O)n2)[C@H](O)[C@@H]1O	nt	nt	nt	-27.7	4.0	nt	nt	nt	nt	nt
O=C(Nc1cccc(Cl)c1)Nc1ccnc(-c2cccnc2)n1	-9.0	6.3	40.6*	55.4*	20.1	67.0*	28.4	1.4	68.5*	6.6
Cc1ccc2sc3ccc(NC(=O)c4ccccc4Cl)cc3c(=O)c2c1	-3.2	-16.8	36.8	17.7	5.2	71.2*	20.7	4.5	72.1*	18.2*
Cc1nn(C)c(C(=O)Nc2c(C)nn(Cc3c(F)c(F)c(F)c(F)c3F)c2C)c1Br	5.1	nt	nt	8.2	5.0	nt	nt	nt	nt	nt
CC(C)N(Cc1ccccc1)C(=O)CN1C(=O)NC(Cc2ccccc2)(c2ccccc2)C1=O (configuration not stated)	-8.5	-16.9	27.7	-18.1	-1.1	80.5*	42.0*	-13.8	86.7*	-14.7
CC(C)(C)[C@@H]1COC(=O)[C@H](Cc2ccc(F)cc2)C/C=C\C[C@@H](CC(=O)N(CCO)Cc2ccccc2)C(=O)N1	nt	-15.2	56.8	43.8	20.9	66.9*	21.7	-17.7	72.4*	-2.6
Cc1ccsc1C(=O)N1CCC1(C)C(=O)NCc1cccnc1 (configuration not stated)	nt	nt	nt	21.6	-0.6	nt	nt	nt	nt	nt
COc1ccc(C(=O)COc2ccccc2C(=O)Nc2ccccc2)cc1	1.2	-2.2	42.0*	19.1	1.7	71.2*	37.0*	-11.4	59.5*	8.5
COC(=O)[C@]12C[C@H](CC(=O)NCCCN3CCCC3=O)C(=O)N(Cc3ccc4c(c3)OCO4)C1=C[C@H](C(C)(C)C)O[C@@H]2C	nt	nt	nt	5.7	-0.3	nt	nt	nt	nt	nt
O=C(CCCN1C(=O)/C(=C\c2ccco2)SC1=S)Nc1ccc2ccccc2c1	-10.9	-8.6	45.1*	3.5	2.2	84.9*	42.1*	-16.9	89.4*	6.9
